Consider 26 compounds from ChEMBL document CHEMBL2034854, “Design, synthesis and biological evaluation of novel amino acid ureido derivatives as aminopeptidase N/CD13 inhibitors” (Bioorg Med Chem, 2012).

Assay [1] concerns the target T1, Aminopeptidase N (Sus scrofa, UniProt P15145).
T1 sequence (P15145 whole entry): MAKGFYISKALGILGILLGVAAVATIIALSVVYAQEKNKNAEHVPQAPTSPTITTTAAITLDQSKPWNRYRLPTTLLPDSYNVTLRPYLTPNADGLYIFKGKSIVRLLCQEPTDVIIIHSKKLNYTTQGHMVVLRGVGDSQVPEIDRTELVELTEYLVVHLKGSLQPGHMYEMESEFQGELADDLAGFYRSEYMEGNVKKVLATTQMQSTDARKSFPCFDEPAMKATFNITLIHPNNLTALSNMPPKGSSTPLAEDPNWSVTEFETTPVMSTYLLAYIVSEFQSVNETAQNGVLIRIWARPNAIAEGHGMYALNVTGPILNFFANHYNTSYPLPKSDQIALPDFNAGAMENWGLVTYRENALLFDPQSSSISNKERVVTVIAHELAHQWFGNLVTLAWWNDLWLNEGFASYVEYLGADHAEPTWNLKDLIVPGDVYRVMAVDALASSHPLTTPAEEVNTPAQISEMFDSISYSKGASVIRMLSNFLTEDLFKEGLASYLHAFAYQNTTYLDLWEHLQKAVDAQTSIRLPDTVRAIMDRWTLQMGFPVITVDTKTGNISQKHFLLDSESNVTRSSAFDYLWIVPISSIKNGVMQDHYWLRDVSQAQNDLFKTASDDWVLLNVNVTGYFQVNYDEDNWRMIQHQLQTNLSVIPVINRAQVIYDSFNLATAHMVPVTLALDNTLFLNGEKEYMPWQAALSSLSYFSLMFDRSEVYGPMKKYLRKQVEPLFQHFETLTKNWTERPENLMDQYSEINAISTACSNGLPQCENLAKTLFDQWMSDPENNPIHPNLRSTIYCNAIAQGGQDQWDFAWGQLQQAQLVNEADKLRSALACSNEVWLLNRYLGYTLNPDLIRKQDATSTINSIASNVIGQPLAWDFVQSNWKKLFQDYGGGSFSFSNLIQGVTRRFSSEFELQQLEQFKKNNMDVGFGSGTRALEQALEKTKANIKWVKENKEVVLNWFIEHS
The experiment in a line: Inhibition of pig kidney APN using L-Leu-p-nitroanilide as substrate incubated for 5 mins prior to substrate addition measured after 30 mins by UV/VIS spectrophotometry. An outline of the steps: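 Porcine kidney microsomal APN, 6 μg/mL final, in 50 mM PBS pH 7.2 with 0.5% DMSO final. Inhibitor and enzyme preincubated 5 min at room temperature. Percent inhibition from control and zero-setting OD; IC50 calculated.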

The target in assay [2] is Aminopeptidase N (Homo sapiens, UniProt P15144). The experiment in a line: Inhibition of APN in human ES2 cell surface using L-Leu-p-nitroanilide as substrate incubated for 5 mins prior to substrate addition measured after 1 hr by UV/VIS spectrophotometry. An outline of the steps:
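Enzyme source: intact ES-2 cells, 2 × 10^5 per well, in 10 mM PBS pH 7.4 with 0.1% DMSO final. Inhibitors preincubated with cells 5 min at room temperature. L-Leu-p-nitroanilide then added, 1 h at 37 °C. Inhibition from control and zero-setting OD; IC50 calculated; mean ± SD of three assays.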

Assay [3] deals with 72 kDa type IV collagenase (Homo sapiens, UniProt P08253). The experiment in a line: Inhibition of recombinant MMP2 using succinylated gelatin as substrate incubated for 10 mins prior to substrate addition measured after 1 hr by UV/VIS spectrophotometry. An outline of the steps:
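Recombinant MMP-2 and compound, both in 50 mM sodium borate pH 8.5, held 10 min at 37 °C. Succinylated gelatin then added for 60 min at 37 °C. Free amines developed with 0.03% picrylsulfonic acid, 20 min at room temperature, read at 450 nm. Inhibition from control and zero-setting OD; IC50 calculated; three assays, SD <10% of means.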

Assay [4] can be described thus: Antiproliferative activity against human ES2 cells after 48 hrs by MTT assay. Format: functional, cell-based. The settings on record: ES-2, 48 h. Put shortly:
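ES-2 cells grown in RPMI-1640 with 10% FBS, seeded 8000 per well and left to adhere 10 h. Compounds then added at a range of concentrations in the same medium with 0.1% DMSO, 48 h at 37 °C in CO2. MTT added for 4 h; formazan dissolved in DMSO, read at 590 nm. Inhibition from control and zero-setting OD; IC50 calculated; three assays.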
A general note: Formazan colour is commonly taken as a measure of viable cells.

Assay [5] has as its system ES2. In words: Antimetastatic activity against human ES2 cells assessed as inhibition of migration through transwell chamber without matrigel coating at 100 ug/mL after 3 hrs by crystal voilet staining. It counts as functional, cell-based. An outline of the steps:
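Uncoated transwell inserts. Upper chamber holds compound at 100 µg/mL in RPMI-1640 with 1% FBS, 0.1% DMSO final, plus ES-2 cells (60000 per well). Migration 3 h at 37 °C in CO2. Upper-side cells swabbed away; migrated cells fixed and stained with 0.1% crystal violet, extracted with 33% acetic acid, read at 595 nm. Rate uses treated, control and blank OD. Repeated ≥3 times in triplicate.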

Assay [6] can be described thus: Antimetastatic activity against human ES2 cells assessed as inhibition of invasion through transwell chamber with matrigel coating at 10 to 100 ug/mL after 8 hrs by crystal voilet staining relative to control. It counts as functional. An outline of the steps:
(§1)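 ES-2 cells (100,000 per insert) in RPMI-1640 with 1% FBS placed on Matrigel inserts rehydrated 2 h; lower chamber RPMI-1640 with 10% FBS. Compound at 10 and 100 μg/mL with 0.1% DMSO final added to upper chamber. Invasion 8 h at 37 °C in CO2. Non-invading cells swabbed off; remaining cells fixed and crystal-violet stained, counted in five random ×100 fields per insert. At least three experiments, triplicates.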

Assay [7] has as its system ES2. In words: Antimetastatic activity against human ES2 cells assessed as inhibition of invasion through transwell chamber with matrigel coating after 8 hrs by crystal voilet staining. It counts as functional, cell-based. Put shortly:
as §1

SMILES strings stand for the structures. Active and inactive are the calls of the source. No cut-off for these calls is given here. Some results are limits rather than exact numbers.

72 kDa type IV collagenase, sequence (P08253 whole entry): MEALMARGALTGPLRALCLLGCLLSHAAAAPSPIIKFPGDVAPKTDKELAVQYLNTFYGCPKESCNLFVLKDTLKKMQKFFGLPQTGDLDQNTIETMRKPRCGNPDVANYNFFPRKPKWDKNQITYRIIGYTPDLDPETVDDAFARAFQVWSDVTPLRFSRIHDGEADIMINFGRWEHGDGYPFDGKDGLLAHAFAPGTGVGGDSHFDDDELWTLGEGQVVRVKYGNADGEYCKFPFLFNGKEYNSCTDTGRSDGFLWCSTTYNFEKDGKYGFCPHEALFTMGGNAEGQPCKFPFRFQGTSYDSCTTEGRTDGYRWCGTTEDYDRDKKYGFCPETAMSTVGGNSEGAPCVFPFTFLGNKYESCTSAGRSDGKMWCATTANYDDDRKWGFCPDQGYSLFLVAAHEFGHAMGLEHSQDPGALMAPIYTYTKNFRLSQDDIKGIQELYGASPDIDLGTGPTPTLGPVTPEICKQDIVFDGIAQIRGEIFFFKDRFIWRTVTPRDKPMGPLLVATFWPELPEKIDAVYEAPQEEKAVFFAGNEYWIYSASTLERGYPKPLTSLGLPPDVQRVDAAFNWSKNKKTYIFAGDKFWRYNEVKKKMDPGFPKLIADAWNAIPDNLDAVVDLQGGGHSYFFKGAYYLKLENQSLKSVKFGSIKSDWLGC
Aminopeptidase N (Homo sapiens, UniProt P15144), sequence (P15144 whole entry): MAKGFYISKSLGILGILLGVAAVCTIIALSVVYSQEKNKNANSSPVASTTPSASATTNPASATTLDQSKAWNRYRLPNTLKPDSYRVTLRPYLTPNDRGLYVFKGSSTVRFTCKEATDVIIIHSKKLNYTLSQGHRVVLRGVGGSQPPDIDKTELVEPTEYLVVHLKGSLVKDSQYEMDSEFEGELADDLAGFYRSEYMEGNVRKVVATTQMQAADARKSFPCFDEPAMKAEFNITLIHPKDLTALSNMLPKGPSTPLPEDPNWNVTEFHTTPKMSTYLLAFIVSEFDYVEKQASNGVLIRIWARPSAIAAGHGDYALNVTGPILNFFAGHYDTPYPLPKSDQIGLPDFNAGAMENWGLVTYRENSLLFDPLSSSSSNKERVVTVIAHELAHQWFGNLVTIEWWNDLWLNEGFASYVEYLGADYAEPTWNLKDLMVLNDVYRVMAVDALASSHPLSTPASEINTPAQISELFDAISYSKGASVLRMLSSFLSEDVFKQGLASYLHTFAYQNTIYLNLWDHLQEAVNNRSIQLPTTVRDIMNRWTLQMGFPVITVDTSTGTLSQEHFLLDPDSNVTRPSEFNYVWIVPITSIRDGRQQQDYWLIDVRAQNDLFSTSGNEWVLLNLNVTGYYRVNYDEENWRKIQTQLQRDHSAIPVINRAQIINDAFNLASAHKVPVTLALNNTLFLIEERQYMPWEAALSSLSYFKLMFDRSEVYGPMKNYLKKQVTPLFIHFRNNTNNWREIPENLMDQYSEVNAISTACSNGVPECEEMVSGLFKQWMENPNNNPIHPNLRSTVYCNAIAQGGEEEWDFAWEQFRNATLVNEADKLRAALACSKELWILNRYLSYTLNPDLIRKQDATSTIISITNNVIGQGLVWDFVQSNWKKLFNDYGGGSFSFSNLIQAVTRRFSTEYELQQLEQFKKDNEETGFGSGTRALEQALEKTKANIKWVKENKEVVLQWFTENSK

In the case of `C[C@H](NC(=O)NCCc1ccccc1)C(=O)NO`, 21 µM corresponded to half-maximal inhibition at Aminopeptidase N [1] (IC50).

As for `O=C(NCCc1ccccc1)N[C@@H](Cc1ccccc1)C(=O)NO`, on Aminopeptidase N [1], the concentration for half-maximal inhibition (IC50) (usually the concentration that gives 50% inhibition) is 6.5 µM.

On Aminopeptidase N [1], `CC(C)[C@H](NC(=O)NC(C)(C)C)C(=O)NO` registered an IC50 of more than 100 µM.

For `CC(C)(C)NC(=O)NCC(=O)NO`, the IC50 on Aminopeptidase N [1] was more than 100 µM.

For `CC(C)C[C@H](NC(=O)NC(C)(C)C)C(=O)NO`, the IC50 against Aminopeptidase N [1] is more than 100 µM.

Turning to `C[C@H](NC(=O)NCc1ccccc1)C(=O)NO`, the IC50 on Aminopeptidase N [1] was found to be 21 µM.

The compound `CSCC[C@H](NC(=O)NCCc1ccccc1)C(=O)NO` registered a half-inhibitory concentration (IC50) against Aminopeptidase N [1] of more than 100 µM.

The compound `CC(C)C[C@H](NC(=O)OCc1ccccc1)C(=O)NO` displayed an IC50 at Aminopeptidase N [1] of 9.1 µM.

For the compound `CSCC[C@H](NC(=O)NCc1ccccc1)C(=O)NO`, the IC50 at Aminopeptidase N [1] is 3.8 µM; against Aminopeptidase N [2], 22 µM; in assay [3], more than 500 µM; in assay [4], more than 1000 µM.

Consider `C[C@H](NC(=O)NC(C)(C)C)C(=O)NO`, for which the IC50 against Aminopeptidase N [1] is more than 100 µM.

For `CC[C@H](C)[C@H](NC(=O)NCCc1ccccc1)C(=O)NO`, the half-maximal inhibitory concentration (IC50) on Aminopeptidase N [1] was more than 100 µM.

In the case of `CC(C)[C@H](NC(=O)NCCc1ccccc1)C(=O)NO`, the IC50 against Aminopeptidase N [1] was more than 100 µM.

On to `CSCC[C@H](NC(=O)NC(C)(C)C)C(=O)NO`, for which the IC50 at Aminopeptidase N [1] was more than 100 µM.

Regarding `CC[C@H](C)[C@H](NC(=O)NC(C)(C)C)C(=O)NO`, the IC50 at Aminopeptidase N [1] was more than 100 µM.

In assay [4], `CC(C)C[C@H](NC(=O)[C@@H](O)[C@H](N)Cc1ccccc1)C(=O)O` [UBENIMEX] showed an IC50 of 490 µM.

As to `O=C(CNC(=O)NCCc1ccccc1)NO`, the IC50 on Aminopeptidase N [1] was 52 µM.

As to `CC[C@H](C)[C@H](NC(=O)NCc1ccccc1)C(=O)NO`, the IC50 is 4.1 µM against Aminopeptidase N [1], 39 µM against Aminopeptidase N [2], more than 500 µM in assay [3] and 770 µM in assay [4]. Further, the inhibition result in the assay with ES2 [5] was “inactive”.

The compound `O=C(CNC(=O)NCc1ccccc1)NO` gave a half-maximal inhibitory concentration (IC50) on Aminopeptidase N [1] of 32 µM.

At Aminopeptidase N [1], `CC(C)C[C@H](NC(=O)N[C@@H](CC(C)C)C(=O)NO)C(=O)NO` registered a half-maximal inhibitory concentration (IC50) of more than 100 µM.

Compound `CC(C)(C)NC(=O)N[C@@H](Cc1ccccc1)C(=O)NO` showed an IC50 at Aminopeptidase N [1] of more than 100 µM.

`CC(C)[C@H](NC(=O)NCc1ccccc1)C(=O)NO` had an IC50 against Aminopeptidase N [1] of 17 µM.

In the case of `CC(C)C[C@H](NC(=O)NCCc1ccccc1)C(=O)NO`, the IC50 against Aminopeptidase N [1] is 1.1 µM; against Aminopeptidase N [2], 5.1 µM; in assay [3], more than 500 µM; in assay [4], 96 µM. Further, the inhibition result in the assay on ES2 [5] was “inactive”. For the same compound, the “inhibition (INH)” value in assay [6] is 55%. Also, the inhibition entry with ES2 [7] was “Dose-dependent effect”.

`CC(C)C[C@H](NC(=O)NC1CCCCC1)C(=O)NO`: on Aminopeptidase N [1], the concentration for half-maximal inhibition (IC50) was more than 100 µM.

The compound `CC(C)C[C@H](NC(=O)OCCc1ccccc1)C(=O)NO` registered an IC50 on Aminopeptidase N [1] of 18 µM.

`O=C(N[C@@H](Cc1ccccc1)C(=O)NO)N[C@@H](Cc1ccccc1)C(=O)NO` registered an IC50 against Aminopeptidase N [1] of more than 100 µM.

Regarding `O=C(NCc1ccccc1)N[C@@H](Cc1ccccc1)C(=O)NO`, the IC50 against Aminopeptidase N [1] is 5.6 µM; on Aminopeptidase N [2] it was 16 µM; in assay [3] it was more than 500 µM; in assay [4], 510 µM. Besides, the inhibition result in the assay with ES2 [5] was “inactive”.
